Experimental data reported in ChEMBL document CHEMBL4376875, “Synthesis and Biological Evaluation of B-Cell Lymphoma 6 Inhibitors of N-Phenyl-4-pyrimidinamine Derivatives Bearing Potent Activities against Tumor Growth” (J Med Chem, 2020).
Active and inactive are the calls of the source. The calls are words filed in the database; no cut-off is given here.

Experiments:
[1] = molecular target: B-cell lymphoma 6 protein (Homo sapiens, UniProt P41182, C67R/C84N/C8Q); assay: Inhibition of recombinant human C-terminal GST-tagged BCL6 BTB domain C8Q/C67R/C84N triple mutant expressed in Escherichia coli BL21 (DE3) cells assessed as reduction in SMRT/BTB domain interaction incubated for 1 hr by HTRF assay
[2] = molecular target: B-cell lymphoma 6 protein (Homo sapiens, UniProt P41182); assay: Binding affinity to lateral groove of BCL6 BTB domain (unknown origin)
Procedure, shortened: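 GST-tagged BCL6 protein was expressed in E. coli BL21(DE3), purified on glutathione Sepharose, dialysed into PBS and used for biolayer interferometry. GST biosensors were hydrated 10 min in kinetics buffer (1× PBS, 0.02% Tween 20), given a 60 s baseline, then loaded with BCL6-GST at 50 ng/mL for 300-600 s. After a second 60 s baseline, sensors were dipped into serially diluted compound.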

Toledo [3] = assay: Antiproliferative activity against BCL6-negative human Toledo cells assessed as reduction in cell viability incubated for 72 hrs by CCK8 assay
L02 = assay: Cytotoxicity against human LO2 cells assessed as reduction in cell viability incubated for 72 hrs by CCK8 assay; details: L02, 72 h
Farage [4] = assay: Antiproliferative activity against human Farage cells assessed as reduction in cell viability incubated for 72 hrs by CCK8 assay
Farage [5] = assay: Antiproliferative activity against human Farage cells transfected with empty vector lentivirus assessed as reduction in cell viability at 10 to 80 uM incubated for 72 hrs by CCK8 assay; assay type: functional, cell-based
Procedure, shortened: (§1)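 Lentivirus made by transfection; supernatant collected at 48 h and 72 h. DLBCL cells infected with virus plus 8 μg/mL polybrene for 48 h, then selected in RPMI 1640 with 2 μg/mL puromycin. Transduced cells seeded at 2 × 10⁴ cells/well and exposed to compound for 72 h. CCK8 added, 1-2 h at 37 °C, absorbance read at 450 nm. Run in triplicate.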

SUD4 [6] = assay: Antiproliferative activity against human SUDHL4 cells assessed as living cells and S phase cells at 1.25 uM incubated for 48 hrs by Edu based flow cytometry analysis (reference value: 48.3%)
SUD4 [7] = assay: Induction of apoptosis in human SUDHL4 cells assessed as early apoptotic cells at 0.625 uM incubated for 48 hrs by annexin V-FITC and propidium iodide staining based flow cytometry analysis (reference value: 2.62%); assay type: functional
SUD4 [8] = assay: Induction of apoptosis in human SUDHL4 cells assessed as early apoptotic cells at 1.25 uM incubated for 48 hrs by annexin V-FITC and propidium iodide staining based flow cytometry analysis (reference value: 2.62%); assay type: functional
SUD4 [9] = assay: Antiproliferative activity against human SUDHL4 cells assessed as living cells and S phase cells at 2.5 uM incubated for 48 hrs by Edu based flow cytometry analysis (reference value: 48.3%)
SUD4 [10] = assay: Induction of apoptosis in human SUDHL4 cells assessed as late apoptotic cells at 0.625 uM incubated for 48 hrs by annexin V-FITC and propidium iodide staining based flow cytometry analysis (reference value: 1.39%); assay type: functional
SUD4 [11] = assay: Antiproliferative activity against human SUDHL4 cells assessed as living cells and S phase cells at 0.625 uM incubated for 48 hrs by Edu based flow cytometry analysis (reference value: 48.3%)
Mus musculus [12] = assay: In vivo inhibition of GC formation in NP-CGG immunized C57BL/6 mouse assessed as splenic GC B cells (GL7+FAS+B220+) at 50 mg/kg/day, ip for 12 days starting from 2 days after NP-CGG addition by flow cytometry (reference value: 1.97%); assay type: functional; set-up: scale not given: the % may be the effect or the level left
Toledo [13] = assay: Antiproliferative activity against human Toledo cells transfected with lentivirus overexpressing BCL6 assessed as reduction in cell viability up to 20 uM incubated for 72 hrs by CCK8 assay; assay type: functional, cell-based; procedure, shortened: as §1
Mus musculus [14] = species on record: Mus musculus; details: C57BL/6, 50 mg/kg
SUD4 [15] = assay: Induction of apoptosis in human SUDHL4 cells assessed as early apoptotic cells at 2.5 uM incubated for 48 hrs by annexin V-FITC and propidium iodide staining based flow cytometry analysis (reference value: 2.62%); assay type: functional
SUD4 [16] = assay: Induction of apoptosis in human SUDHL4 cells assessed as late apoptotic cells at 1.25 uM incubated for 48 hrs by annexin V-FITC and propidium iodide staining based flow cytometry analysis (reference value: 1.39%); assay type: functional
DOHH-2 = assay: Antiproliferative activity against human DOHH2 cells assessed as reduction in cell viability incubated for 72 hrs by CCK8 assay; details: DOHH-2, 72 h
SUD4 [17] = assay: Induction of apoptosis in human SUDHL4 cells assessed as late apoptotic cells at 2.5 uM incubated for 48 hrs by annexin V-FITC and propidium iodide staining based flow cytometry analysis (reference value: 1.39%); assay type: functional
OCI-Ly7 = assay: Antiproliferative activity against human OCI-LY7 cells assessed as reduction in cell viability incubated for 72 hrs by CCK8 assay; details: OCI-Ly7, 72 h
SUD4 [18] = assay: Antiproliferative activity against human SUDHL4 cells assessed as reduction in cell viability incubated for 72 hrs by CCK8 assay; details: SU-DHL-4, 72 h
PNT1A = assay: Cytotoxicity against human PNT1A cells assessed as reduction in cell viability incubated for 72 hrs by CCK8 assay
NCM460 = assay: Cytotoxicity against human NCM460 cells assessed as reduction in cell viability incubated for 72 hrs by CCK8 assay; details: NCM460, 72 h
[19] = Cytotoxicity against HAF cells assessed as reduction in cell viability incubated for 72 hrs by CCK8 assay; details: Homo sapiens
Farage [20] = assay: Antiproliferative activity against human Farage cells transfected with lentivirus expressing BCL6 shRNA assessed as reduction in cell viability at 10 to 80 uM incubated for 72 hrs by CCK8 assay; assay type: functional, cell-based
Toledo [21] = assay: Antiproliferative activity against human Toledo cells transfected with empty vector lentivirus assessed as reduction in cell viability up to 20 uM incubated for 72 hrs by CCK8 assay; assay type: functional, cell-based; procedure, shortened: as §1

`COc1ccc(Nc2nc(N(CC(C)C)CC(C)C)ncc2F)cc1Cl` showed an IC50 [1] greater than 10 µM.
With `O=C(O)CC(C(=O)O)N1C(=O)/C(=C2/C(=O)Nc3ccc(Br)cc32)SC1=S` (stereo not drawn) the Kd [2] was 138 µM.
`COc1cc(Nc2nc(N3C[C@@H](C)N[C@@H](C)C3)ncc2F)ccc1NC(=O)c1ccc(Br)o1` gave an IC50 [1] greater than 10 µM.
Molecule `COc1ccc(Nc2nc(N3C[C@H](C)C[C@H](C)C3)ncc2F)cc1Cl` has an IC50 [1] greater than 10 µM.
Work on `COc1ccc(Nc2nc(N3C[C@@H](C)N[C@@H](C)C3)ncc2F)cc1NC(=O)c1ccc(Br)s1` yielded an IC50 [1] greater than 20 µM.
`COc1cc(Nc2nc(N3C[C@@H](C)N[C@@H](C)C3)ncc2F)ccc1NC(=O)c1ccc(Br)s1` gave an IC50 [1] greater than 10 µM.
`CCCCNc1ncc(F)c(Nc2ccc(OC)c(Cl)c2)n1` showed an IC50 [1] greater than 10 µM.
Work on `O=C(O)CCN1C(=O)/C(=C2/C(=O)Nc3ccc(Cl)cc32)SC1=S` yielded an IC50 (Toledo [3]) of 65.3 µM, an IC50 (L02) greater than 100 µM and an IC50 (Farage [4]) of 33.9 µM. The Activity (Farage [5]) was “Active”, the Activity (SUD4 [6]) was 45.1% and the Activity (SUD4 [7]) was 2.86%. It also gave an Activity (SUD4 [8]) of 2.62%, an Activity (SUD4 [9]) of 47.4% and an Activity (SUD4 [10]) of 1.81%. For the same molecule, the Activity (SUD4 [11]) was 48.5%, the Activity (Mus musculus [12]) was 0.73% and the Activity (Toledo [13]) was “Active”. The inhibition (Mus musculus [14]) was “Active”, the Activity (SUD4 [15]) was 3.19% and the Activity (SUD4 [16]) was 1.73%. The IC50 (DOHH-2) was 35.1 µM, the Activity (SUD4 [17]) was 1.96% and the IC50 (OCI-Ly7) was 39 µM. It also gave an IC50 (SUD4 [18]) of 51.3 µM, an IC50 (PNT1A) greater than 100 µM and an IC50 (NCM460) greater than 100 µM. The IC50 [19] was greater than 100 µM and the Activity (Farage [20]) was “Active”.
In the case of `O=C1Cc2cc(Nc3nc(NCc4cccnc4)ncc3Cl)ccc2N1`, the IC50 (Toledo [3]) is reported as 39.5 µM, the IC50 (L02) is reported as greater than 100 µM and the IC50 (Farage [4]) is reported as 33.5 µM. The Activity (Farage [5]) was “Active”, the Activity (SUD4 [6]) was 41.6% and the Activity (SUD4 [7]) was 3.11%. The Activity (SUD4 [8]) was 3.43%, the Activity (SUD4 [9]) was 41.2% and the Activity (SUD4 [10]) was 1.89%. The Activity (Toledo [21]) was “Active”, the Activity (SUD4 [11]) was 43.4% and the Activity (Toledo [13]) was “Active”. The Activity (SUD4 [15]) was 3.15%, the Activity (SUD4 [16]) was 1.97% and the IC50 (DOHH-2) was 47.6 µM. The Activity (SUD4 [17]) was 1.74%, the IC50 (OCI-Ly7) was 33.9 µM and the IC50 (SUD4 [18]) was 24.3 µM. For the same molecule, the IC50 (PNT1A) was greater than 100 µM, the IC50 (NCM460) was greater than 100 µM and the IC50 [19] was greater than 100 µM. For the same molecule, the Activity (Farage [20]) was “Active”.
With `COc1ccc(Nc2nc(N3C[C@@H](C)N[C@@H](C)C3)ncc2F)cc1NC(=O)c1ccc(Br)o1` the IC50 [1] was greater than 20 µM.
